Measured values as given in ChEMBL document CHEMBL1124794, “Synthesis, chemistry, and antineoplastic activity of alpha-halopyridinium salts: potential pyridone prodrugs of acylated vinylogous carbinolamine tumor inhibitors” (J Med Chem, 1990).

Assays:
MX1 = experiment: In vivo activity against murine MX-1 tumor system at the dose of 37.5 mg/kg, activity expressed as TDS; 4/6; assay type: functional, Mus musculus
P388 [1] = experiment: In vivo activity against P388 Lymphocytic Leukemia in CD2F1 mice at the dose of 100 mg/kg, activity expressed as TDS; 1/6; assay type: functional, Mus musculus
Summary of the method: (§1)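 CD2F1 mice were inoculated with ascitic fluid holding ca. 10^6 P388 cells. Drug was given daily from 24 h after inoculation, from solutions or suspensions made fresh each day, some as a saline suspension. TDS is survivors/initial animals on day 5. BWD is body weight on day 5 minus day 1. %T/C compares median survival of treated and control mice.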

P388 [2] = experiment: In vivo activity against P388 Lymphocytic Leukemia in CD2F1 mice at the dose of 50 mg/kg, activity expressed as body weight difference; assay type: functional, Mus musculus; summary of the method: as §1
[3] = Effect of phosphate buffer on the hydrolysis of alpha Fluoropyridinium Moity at the concentration of 0.02M, pH 8.0, 25 degree C; assay type: ADME
Summary of the method: (§2)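 α-Fluoropyridinium hydrolysis to pyridone in phosphate buffer at 0.02, 0.05 or 0.10 M, pH 6.5 or 8.0, ionic strength […] °C. Pyridinium UV absorbance maximum followed with time to give pseudo-first-order kobs and half-life.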

P388 [4] = experiment: In vivo activity against P388 Lymphocytic Leukemia in CD2F1 mice at the dose of 100 mg/kg, activity expressed as body weight difference; assay type: functional, Mus musculus; summary of the method: as §1
L1210 [5] = experiment: In vivo activity against murine L1210 tumor system at the dose of 50 mg/kg, activity expressed as TDS; 5/6; assay type: functional, Mus musculus
Summary of the method: (§3)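 L1210 lymphocytic leukemia: ascitic fluid with ca. 10^6 cells injected ip into CD2F1 mice. Dosing started 24 h after inoculation and was repeated daily for five doses in total, from solutions or suspensions made fresh each day. Toxicity day survivors were scored on day 5. Body weight difference is day 5 minus day 1. %T/C is based on median survival time versus controls.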

[6] = Effect of phosphate buffer on the hydrolysis of alpha Fluoropyridinium Moity at the concentration of 0.05M, pH 8.0,25degree C; assay type: ADME; summary of the method: as §2
L1210 [7] = experiment: In vivo activity against murine L1210 tumor system at the dose of 25 mg/kg, activity expressed as %T/C.; assay type: functional, Mus musculus; summary of the method: as §3
[8] = Effect of Ionic strength (1.0M NaCl)on the hydrolysis of pyridinium Moity in 0.02 M buffer concentration, pH 7.4,25 degree C; assay type: ADME
Summary of the method: (§4)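 Pyridinium salt in 0.02 M phosphate buffer, pH 7.4, 25 °C, with NaCl varied 0.10–1.0 M. Loss of the pyridinium chromophore's UV absorbance maximum (conversion to pyridone) followed over time. Pseudo-first-order kobs and half-life derived from that decay.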

[9] = In vivo activity against murine M5076 tumor system at the dose of 25 mg/kg, activity expressed as KE; assay type: functional, Mus musculus
Summary of the method: (§5)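 M5076: ascitic fluid with ca. 10^6 cells inoculated ip into CD2F1 mice. Dosing started 24 h after inoculation and was then given every 4 days for four doses in total, from solutions or suspensions made fresh each day. Toxicity day survivors were scored on day 5. Body weight difference is day 14 minus day 1. %T/C is based on median survival time versus controls.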

[10] = Half life at the ionic strength 0.10 M NaCl; assay type: ADME; summary of the method: as §4
[11] = Effect of pH on the hydrolysis of pyridinium Moity in 0.05 M buffer concentration at the pH 6.0; assay type: ADME
Summary of the method: (§6)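 Pyridinium salt in 0.05 M phosphate buffer, pH 6.0–8.0 (set by pH meter), ionic strength 0.25 M, 25 °C. Decrease in the pyridinium UV absorbance maximum followed over time to give pseudo-first-order kobs and half-life.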

[12] = In vivo activity against murine M5076 tumor system at the dose of 50 mg/kg, activity expressed as TDS; 10/10; assay type: functional, Mus musculus
[13] = Effect of pH on the hydrolysis of pyridinium Moity in 0.05 M buffer concentration at the pH 6.5; assay type: ADME; summary of the method: as §6
L1210 [14] = experiment: In vivo activity against murine L1210 tumor system at the dose of mg/kg, activity expressed as KE; assay type: functional, Mus musculus; summary of the method: as §3
[15] = Effect of pH on carbamate hydrolysis in 0.05 M buffer concentration at the pH 9.0, 25 degree C.; assay type: ADME
Summary of the method: (§7)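 Bis-carbamate in acetonitrile–water (1:1; buffer added to a 0.5 mg/mL acetonitrile solution), 0.05 M buffer, ionic strength 0.136 (KCl), 25 ± 0.1 °C. Buffers: phosphate pH 2.0; citrate pH 3.0–3.5; succinate pH 4.0; acetate pH 5.0; phosphate pH 6.0–8.0; borate pH 9.0; carbonate pH 10.0. HPLC bis-carbamate peak-area loss, ln(area0/areat) vs time slope = kobs. Duplicates averaged.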

L1210 [16] = experiment: In vivo activity against murine L1210 tumor system at the dose of 100 mg/kg, activity expressed as TDS; 6/6; assay type: functional, Mus musculus; summary of the method: as §3
[17] = Half life at the concentration of 0.025 M.; assay type: ADME
[18] = Half life at the pH 9.0; assay type: ADME; settings: buffer
Summary of the method: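 Bis-carbamate hydrolysis in acetonitrile–water (1:1) with 0.05 M borate buffer (boric acid–NaOH), pH 9.0, ionic strength 0.136 adjusted with KCl, 25 °C, thermostated. Loss of the bis-carbamate peak area was tracked by HPLC. k_obs is the slope of ln(area0/areat) vs time. Values are averages of two determinations.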

[19] = In vivo activity against murine M5076 tumor system at the dose of 36 mg/kg, activity expressed as %T/C.; assay type: functional, Mus musculus; summary of the method: as §5
P388 [20] = experiment: In vivo activity against P388 Lymphocytic Leukemia in CD2F1 mice at the dose of 50 mg/kg, activity expressed as body weight difference; T-C; assay type: functional, Mus musculus; summary of the method: as §1
L1210 [21] = experiment: In vivo activity against murine L1210 tumor system at the dose of 60 mg/kg, activity expressed as KE; assay type: functional, Mus musculus; summary of the method: as §3
L1210 [22] = experiment: In vivo activity against murine L1210 tumor system at the dose of 60 mg/kg, activity expressed as TDS; 6/6; assay type: functional, Mus musculus; summary of the method: as §3
[23] = In vivo activity against murine M5076 tumor system at the dose of 100 mg/kg, activity expressed as body weight difference; T-C; assay type: functional, Mus musculus; summary of the method: as §5
[24] = Effect of pH on carbamate hydrolysis in 0.05 M buffer concentration at the pH 3.5, 25 degree C.; assay type: ADME; summary of the method: as §7
L1210 [25] = experiment: In vivo activity against murine L1210 tumor system at the dose of 36 mg/kg, activity expressed as %T/C.; assay type: functional, Mus musculus; summary of the method: as §3
[26] = Effect of pH on carbamate hydrolysis in 0.05 M buffer concentration at the pH 2.0, 25 degree C.; assay type: ADME; summary of the method: as §7
L1210 [27] = experiment: In vivo activity against murine L1210 tumor system at the dose of 100 mg/kg, activity expressed as KE; assay type: functional, Mus musculus
P388 [28] = experiment: In vivo activity against P388 Lymphocytic Leukemia in CD2F1 mice at the dose of 400 mg/kg, activity expressed as body weight difference; T-C; assay type: functional, Mus musculus; summary of the method: as §1
[29] = In vivo activity against murine M5076 tumor system at the dose of 21.6 mg/kg, activity expressed as KE; assay type: functional, Mus musculus; summary of the method: as §5
L1210 [30] = experiment: In vivo activity against murine L1210 tumor system at the dose of 166.7 mg/kg, activity expressed as %T/C.; assay type: functional, Mus musculus; summary of the method: as §3
P388 [31] = experiment: In vivo activity against P388 Lymphocytic Leukemia in CD2F1 mice at the dose of 400 mg/kg, activity expressed as TDS; 2/6; assay type: functional, Mus musculus; summary of the method: as §1

## CC(C)NC(=O)OCc1c(COC(=O)NC(C)C)c(-c2cc[n+](C)c(F)c2)n2c1CCC2.[I-]
MX1
  TDS: 4
P388 [1]
  TDS: 1
P388 [2]
  BWD: -0.8 g
[3]
  K obs: 0.0132 min⁻¹
P388 [4]
  BWD: -7.6 g
L1210 [5]
  TDS: 5
[6]
  K obs: 0.02 min⁻¹
L1210 [7]
  T/C: 118%
[8]
  K obs: 0.007 min⁻¹
[9]
  KE: -1.98
[10]
  half-life: 29.1 min
[11]
  K obs: 0.0044 min⁻¹
[12]
  TDS: 10
[13]
  K obs: 0.0153 min⁻¹
L1210 [14]
  KE: -2.08

## CC(C)NC(=O)OCc1c(COC(=O)NC(C)C)c(-c2ccn(C)c(=O)c2)n2c1CCC2
[15]
  K obs: 0.0129 min⁻¹
L1210 [16]
  TDS: 6
[17]
  half-life: 20.3 min
[18]
  half-life: 54 min
[19]
  T/C: 117%
P388 [20]
  BWD: -0.6 g
L1210 [21]
  KE: -0.5
L1210 [22]
  TDS: 6
[23]
  BWD: -1.3 g
[24]
  K obs: 0.0214 min⁻¹
L1210 [25]
  T/C: 135%
[26]
  K obs: 0.33 min⁻¹
L1210 [27]
  KE: -0.22
P388 [28]
  BWD: -1 g
[29]
  KE: -1.93
L1210 [30]
  T/C: 110%
P388 [31]
  TDS: 2
